Measurements as given in publication PMC13499490 (International Journal for Parasitology: Drugs and Drug …, 2026).
Blank lines part the entries; values can stand above or below the compound they belong to.

What was measured:
[1] = tested on: T. cruzi extracts (TCH) translating capped and polyadenylated Renilla luciferase reporter mRNA; type: biochemical, Trypanosoma cruzi; details: for % Inhibition: initial screen, 40 μM, Renilla luciferase signal relative to DMSO; for concentration above which translation was fully inhibited: Fig. 3C
Plasmodium falciparum = details: ref Plouffe et al., 2008; cited from earlier work
[2] = tested on: protein synthesis in T. cruzi epimastigotes (WT, DM28c strain); test: Puromycylation assay in living epimastigotes; type: cell-based, Trypanosoma cruzi; details: 40 μM, 1 h pre-incubation, then puromycin 10 μg/mL 15 min
Summary of the method: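 Dm28c epimastigotes at 1 × 10⁷/mL in LIT-10% FBS, preincubated 1 h at 28°C with test compound (40 μM, from DMSO), with DMSO and 5 μM cycloheximide controls. Puromycin at 10 μg/mL, 15 min, 28°C; cells RIPA-lysed. 20 μg protein run on 10% SDS-PAGE and blotted with anti-puromycin mAb (1:100, overnight, 4°C), then IRDye680 secondary; anti-aldolase loading control. 150–20 kDa signal quantified relative to DMSO; 2–4 independent experiments.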

[3] = tested on: supplemented TCH extract translating capped and polyadenylated Renilla mRNA; test: Miniaturized low-volume; type: biochemical, Trypanosoma cruzi; details: 8 μL; for % Inhibition (40 µM): Table S3, 40 µM; for inhibition of translation in T. cruzi extract (in words): 40 μM, 2 h, Fig. 3B
PAK4 = details: mammalian cells; ref Pereira-Veiga et al., 2025; cited from earlier work
[4] = tested on: T. cruzi parasite extract translating Renilla mRNA; test: Miniaturized 5 μL T. cruzi in vitro translation assay; type: biochemical, Trypanosoma cruzi; details: 5 μl format, 40 μM, Fig. 5D
Summary of the method: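 Extract from DM28c-derived epimastigotes, lysed by nitrogen cavitation; the 30,000 × g supernatant was supplemented with translation buffer containing ATP, GTP, creatine phosphate/kinase, amino acids and spermidine. Reaction of 5 μL: 2 μL lysate, 1 μL test compound (40 μM), 2 μL SP6-transcribed capped, polyadenylated spliced-leader–Renilla luciferase mRNA (22 ng). Luminescence read after adding Renilla luciferase reagent.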

[5] = tested on: T. cruzi epimastigotes (DM28c); test: Epimastigote proliferation, SYBR Green assay; type: cell-based, Trypanosoma cruzi; details: for effect on epimastigote growth (in words): Fig. S2, 1% DMSO; for EC50: Trypanosoma cruzi, 72 h, read-out: EC50 epimastigote proliferation; for concentration for maximal inhibition / full block of epimastigote growth: growth curves
[6] = tested on: T. cruzi amastigotes (DM28c parasite strain) in Vero cells; test: Amastigote proliferation and cytotoxicity in Vero cells; type: cell-based, Trypanosoma cruzi; details: DM28c trypomastigotes, Fig. S6
[7] = Host cell cytotoxicity in infected U2OS cells; type: cell-based; details: human
Summary of the method: (§1)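 U2OS cells, grown in DMEM with 10% FBS at 37°C and 5% CO2, seeded at 500 cells/well in 384-well plates and infected after 24 h with 5000 Sylvio X10/1 trypomastigotes. Treated 24 h later with test compound (100 μM to 0.7 nM, 0.5% DMSO) for 48 h, with benznidazole and DMSO controls. Cells fixed in 4% paraformaldehyde, stained with DAPI and DRAQ5, imaged by high-content analysis. Amastigote-to-cell ratio normalised to untreated (100%) and non-infected (0%) wells. EC50 and CC50 from three-parameter nonlinear fit; selectivity index from mean EC50 and CC50.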

[8] = tested on: T. cruzi amastigotes (Sylvio X10/1 clone) in U2OS cells; test: Intracellular amastigote proliferation in infected U2OS cells; type: cell-based, Trypanosoma cruzi; details: for EC50: Trypanosoma cruzi, U2OS, 48 h, read-out: EC50 intracellular amastigotes; for selectivity index: from EC50 and CC50 averages, U2OS cells
Summary of the method: as §1

[9] = tested on: rabbit reticulocytes (Retic Lysate IVT kit) translating Renilla mRNA; test: In vitro translation by rabbit reticulocyte lysate; type: biochemical; details: 10 µM, 1 hour, Fig. S5
Summary of the method: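 Commercial rabbit reticulocyte lysate run per kit instructions, 0.6 μg per reaction of the capped, polyadenylated Renilla luciferase mRNA used in the parasite-extract assays.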

% Inhibition [1]: ~20%
Compound: CC1CCC(C(C)C)C(OC(=O)Cn2c(-c3ccc(Br)cc3)[n+](C)c3ccccc32)C1.[Cl-] (stereo not drawn) [Compound 3]

Compound: c1ccc(Nc2nc(NCC3CCCO3)c3ccccc3n2)cc1 (stereo not drawn) [Compound 97]
Plasmodium falciparum inhibition (in words) (Plasmodium falciparum): inhibit Plasmodium falciparum

Compound: Cl.Fc1ccc(Nc2nc(NCC3CCCO3)c3ccccc3n2)cc1 (stereo not drawn) [Compound 39D]
puromycin incorporation into elongating protein chains (in words) [2]: inhibited puromycin incorporation

Compound: Cl.OCCNc1nc(NCC2CCCO2)c2ccccc2n1 (stereo not drawn) [Compound 39I]
% Inhibition (40 µM) [3]: over 50%

% Inhibition [1]: ~100%
Compound: C[C@@H]1[C@H](O)[C@@H](C)/C=C/C=C/C=C/C=C/C=C/C=C/C=C/[C@H](O[C@@H]2O[C@H](C)[C@@H](O)[C@H](N)[C@@H]2O)C[C@@H]2O[C@](O)(C[C@@H](O)C[C@@H](O)[C@H](O)CC[C@@H](O)C[C@@H](O)CC(=O)O[C@H]1C)C[C@H](O)[C@H]2C(=O)O [Compound 108, Amphotericin B]

Compound: Cl.c1ccc(CNc2nc(NCC3CCCO3)c3ccccc3n2)nc1 (stereo not drawn) [Compound 39M]
% Inhibition (40 µM) [3]: less than 40%

% Inhibition [1]: ~20%
Compound: COc1cccc(Nc2nc(NCC3CCCO3)c3ccccc3n2)c1.Cl (stereo not drawn) [Compound 39]
PAK4 inhibition (in words) (PAK4): inhibit PAK4 | inhibition of in vitro translation (in words) [4]: clear inhibition | puromycin incorporation into elongating protein chains (in words) [2]: inhibited puromycin incorporation

Compound: c1ccc2c(NCC3CCCO3)nc(Nc3ccncc3)nc2c1 (stereo not drawn) [Compound 39C]
% Inhibition (40 µM) [3]: around 50%

Compound: CN(C)c1nc(NCC2CCCO2)c2ccccc2n1.Cl (stereo not drawn) [Compound 39F]
% Inhibition (40 µM) [3]: around 50%

Compound: Cl.OCCNc1nc(Nc2ccccc2)nc2ccccc12 [Compound 39L]
% Inhibition (40 µM) ([3]; 40 µM): around 50%

Compound: NC[C@@H]1O[C@H](O[C@H]2[C@@H](O)[C@H](O[C@@H]3[C@@H](O)[C@H](N)C[C@H](N)[C@H]3O[C@H]3O[C@H](CO)[C@@H](O)[C@H](O)[C@H]3N)O[C@@H]2CO)[C@H](N)[C@@H](O)[C@@H]1O [Paromomycin, reference compound]
inhibition of translation in T. cruzi extract (in words) [3]: did not inhibit translation | inhibition of translation in T. cruzi extract (in words) ([3]; listed as paromomycin): had no effect | effect on epimastigote growth (in words) [5]: did not affect parasite growth | effect on epimastigote growth (in words) ([5]; listed as paromomycin): did not impact T. cruzi proliferation

Compound: Cl.Clc1cccc(Nc2nc(N3CCOCC3)c3ccccc3n2)c1 [Compound 39K]
% Inhibition (40 µM) [3]: over 50%

Compound: C[C@@H]1C[C@@H]([C@H](O)CC2CC(=O)NC(=O)C2)C(=O)[C@@H](C)C1 [cycloheximide]
concentration above which translation was fully inhibited [1]: above 0.5 μM

Compound: CN[C@@H]1C[C@H](N)[C@@H](O)[C@H](O[C@H]2O[C@H](CO)[C@H](O)[C@@H]3O[C@@]4(O[C@@H]23)O[C@H]([C@H](N)CO)[C@H](O)[C@H](O)[C@H]4O)[C@H]1O [hygromycin]
concentration above which translation was fully inhibited [1]: above 50 nM

EC50 [8]: 400 ± 200 nM
Compound: Fc1ccccc1Nc1nc(NCC2CCCO2)c2ccccc2n1 (stereo not drawn) [Compound 39H]
% Inhibition (40 µM) ([3]; 40 µM): over 50% | Plasmodium falciparum inhibition (in words) (Plasmodium falciparum): P. falciparum inhibitors | EC50 and CC50 values compared with the U2OS/Sylvio experiment (in words) [6]: Comparable values | CC50 at 48 h [7]: 84 ± 40 µM | selectivity index [8]: ~200 | EC50 [5]: 4.8 ± 2 µM | concentration for maximal inhibition / full block of epimastigote growth [5]: > 50 µM | puromycin incorporation into elongating protein chains (in words) [2]: inhibited puromycin incorporation

Compound: Cl.Oc1ccc(Nc2nc(NCC3CCCO3)c3ccccc3n2)cc1 (stereo not drawn) [Compound 39B]
% Inhibition (40 µM) [3]: over 50%

Compound: Cc1ccc2c(c1)sc(-c1ccc(N(C)C)cc1)[n+]2C.[I-] [Compound 43]
puromycin incorporation into elongating protein chains (in words) [2]: inhibited puromycin incorporation

Compound: Cl.Fc1cccc(Nc2nc(NCC3CCCO3)c3ccccc3n2)c1 (stereo not drawn) [Compound 39A]
% Inhibition (40 µM) [3]: over 50%

EC50 [8]: 80 ± 70 nM
Compound: COc1ccccc1Nc1nc(NCC2CCCO2)c2ccccc2n1 (stereo not drawn) [Compound 39G]
% Inhibition (40 µM) [3]: over 50% | Plasmodium falciparum inhibition (in words) (Plasmodium falciparum): P. falciparum inhibitors | EC50 and CC50 values compared with the U2OS/Sylvio experiment (in words) [6]: slightly high values | CC50 at 48 h [7]: 33 ± 20 µM | selectivity index [8]: ~415 | EC50 [5]: 2.8 ± 0.2 µM | concentration for maximal inhibition / full block of epimastigote growth [5]: ~15 µM | inhibition of protein synthesis by reticulocyte lysate (in words) [9]: did not inhibit | puromycin incorporation into elongating protein chains (in words) [2]: inhibited puromycin incorporation
